ChEMBL document CHEMBL1124135, “Substituted 2-[(2-benzimidazolylsulfinyl)methyl]anilines as potential inhibitors of H+/K+ ATPase” (J Med Chem, 1988)

Key:
[1] = target: Potassium-transporting ATPase (Canis familiaris); assay: In vitro inhibitory activity against H+/K+ ATPase prepared from canine fundic mucosa
[2] = tested on: Canis familiaris; assay: Inhibitory activity when administered intravenously in histamine-stimulated gastric fistula dog at 3 mg/kg, id; assay type: functional; conditions: Canis lupus familiaris, Stomach, in the assay text read “in” for “when administered intravenously in”
Method in brief: (§1)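 Conscious gastric-fistula dogs fasted 18 h, given 3 mg/kg after a 30-min basal period. Histamine infused at 15 μg/kg per h, with gastric juice collected every 30 min for 4 h. Total acidity found by titration with 0.1 N NaOH to pH 7.0.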

[3] = tested on: Canis familiaris; assay: Inhibitory activity when administered […] in histamine-stimulated gastric fistula dog at 3 mg/kg, id; Lethal at 10 mg/kg, id; assay type: functional, organism-based; conditions: Canis lupus familiaris, Stomach
Method in brief: as §1

IC50 [1]	Compound	inhibition in vivo at 3 mg/kg [2]	inhibition [3]
120 µM	COc1cc2nc([S+]([O-])Cc3ccccc3N)[nH]c2cc1OC (stereo not given)	–	–
> 100 µM	CCOC(=O)c1ccc(N)c(C[S+]([O-])c2nc3ccc(OC)cc3[nH]2)c1 (stereo not given)	–	–
5.3 µM	CCOc1ccc2[nH]c([S+]([O-])Cc3cc(C)ccc3N)nc2c1 (stereo not given)	–	–
1.6 µM	COc1ccc(N)c(C[S+]([O-])c2nc3ccccc3[nH]2)c1 (stereo not given)	–	–
> 100 µM	COC(=O)c1cccc(C[S+]([O-])c2nc3ccccc3[nH]2)c1N (stereo not given)	28%	–
5.4 µM	COc1ccc2[nH]c([S+]([O-])Cc3cccc(C)c3N)nc2c1 (stereo not given)	72%	–
0.7 µM	CN(C)c1ccccc1C[S+]([O-])c1nc2ccccc2[nH]1 (stereo not given)	14%	–
4.2 µM	COc1ccc2[nH]c([S+]([O-])Cc3cc(C)ccc3N)nc2c1 (stereo not given)	80%	–
0.7 µM	Cc1ccc2nc([S+]([O-])Cc3ccc(C)c(C)c3N)[nH]c2c1 (stereo not given)	–	–
4.3 µM	Nc1ccccc1C[S+]([O-])c1nc2ccccc2[nH]1 (stereo not given)	53%	–
2.1 µM	COc1ccc2[nH]c([S+]([O-])Cc3c(N)cc(C)c(OC)c3C)nc2c1 (stereo not given)	31%	–
2 µM	CCc1ccc(N)c(C[S+]([O-])c2nc3ccccc3[nH]2)c1 (stereo not given)	62%	–
2.7 µM	COc1cc(Cl)c(C)c(C[S+]([O-])c2nc3ccccc3[nH]2)c1N (stereo not given)	–	–
24 µM	CCOc1ccc2[nH]c([S+]([O-])Cc3ccccc3N)nc2c1 (stereo not given)	–	–
> 100 µM	CC(=O)Nc1ccccc1C[S+]([O-])c1nc2ccccc2[nH]1 (stereo not given)	37%	–
9.3 µM	COc1cccc(C[S+]([O-])c2nc3ccccc3[nH]2)c1N (stereo not given)	68%	–
7.9 µM	Cc1ccc2[nH]c([S+]([O-])Cc3ccccc3N)nc2c1 (stereo not given)	–	–
0.7 µM	Cc1cccc(N)c1C[S+]([O-])c1nc2ccccc2[nH]1 (stereo not given)	44%	–
13.5 µM	Cc1cc2nc([S+]([O-])Cc3ccccc3N)[nH]c2cc1C (stereo not given)	44%	–
1.5 µM	Cc1ccc(C)c(C[S+]([O-])c2nc3cc(C(F)(F)F)ccc3[nH]2)c1N (stereo not given)	–	–
4.4 µM	Nc1ccccc1C[S+]([O-])c1nc2cc(C(F)(F)F)ccc2[nH]1 (stereo not given)	37%	–
0.2 µM	COc1c(C)cc(N)c(C[S+]([O-])c2nc3ccccc3[nH]2)c1C (stereo not given)	53%	–

IC50 [1]	Compound	inhibition in vivo at 3 mg/kg [2]	inhibition [3]
> 100 µM	CCOC(=O)c1ccc(N)c(C[S+]([O-])c2nc3ccccc3[nH]2)c1 (stereo not given)	7%	–
60 µM	Cc1cc(Cl)cc(C[S+]([O-])c2nc3ccccc3[nH]2)c1N (stereo not given)	–	–
3.2 µM	Cc1cccc(C[S+]([O-])c2nc3ccccc3[nH]2)c1N (stereo not given)	44%	–
2.6 µM	CCCCc1ccc(N)c(C[S+]([O-])c2nc3ccccc3[nH]2)c1 (stereo not given)	19%	–
0.6 µM	Cc1ccc(C[S+]([O-])c2nc3ccccc3[nH]2)c(N)c1C (stereo not given)	79%	–
6.4 µM	Cc1c(Cl)ccc(C[S+]([O-])c2nc3ccccc3[nH]2)c1N (stereo not given)	–	–
2.1 µM	Cc1ccc(N)c(C[S+]([O-])c2nc3ccccc3[nH]2)c1 (stereo not given)	67%	–
10 µM	Cc1cc(N)c(C[S+]([O-])c2nc3ccccc3[nH]2)c(C)c1C (stereo not given)	–	–
8.5 µM	COc1cccc(C[S+]([O-])c2nc3cc(C(F)(F)F)ccc3[nH]2)c1N (stereo not given)	–	–
0.8 µM	Cc1cc(C)c(N)c(C[S+]([O-])c2nc3ccccc3[nH]2)c1 (stereo not given)	–	Lethal at 10mg/kg,id
12 µM	Nc1ccccc1C[S+]([O-])c1nc2cc(Cl)ccc2[nH]1 (stereo not given)	–	–
7.4 µM	Cc1cccc2[nH]c([S+]([O-])Cc3ccccc3N)nc12 (stereo not given)	60%	–
–	[O-][S+](Cc1ccccn1)c1nc2ccccc2[nH]1 (stereo not given) [TIMOPRAZOLE]	68%	–
0.8 µM	Cc1ccc(C)c(C[S+]([O-])c2nc3ccccc3[nH]2)c1N (stereo not given)	–	–
–	COc1ccc2[nH]c([S+]([O-])Cc3ncc(C)c(OC)c3C)nc2c1 (stereo not given) [OMEPRAZOLE]	97%	–
3.9 µM	CCc1cccc(C[S+]([O-])c2nc3ccccc3[nH]2)c1N (stereo not given)	21%	–
> 100 µM	Nc1ccc(C(F)(F)F)cc1C[S+]([O-])c1nc2ccccc2[nH]1 (stereo not given)	16%	–
11 µM	COc1ccc2[nH]c([S+]([O-])Cc3ccccc3N)nc2c1 (stereo not given)	78%	–
25 µM	Nc1ccc(F)cc1C[S+]([O-])c1nc2ccccc2[nH]1 (stereo not given)	–	–
24 µM	Nc1cc(Cl)ccc1C[S+]([O-])c1nc2ccccc2[nH]1 (stereo not given)	13%	–
0.6 µM	CNc1ccccc1C[S+]([O-])c1nc2ccccc2[nH]1 (stereo not given)	21%	–
> 100 µM	Nc1ccc(Cl)cc1C[S+]([O-])c1nc2ccccc2[nH]1 (stereo not given)	24%	–
